According to PMC11079110 (Heliyon, 2024):

Experiments:
human KMO = human KMO (Homo sapiens, UniProt O15229); assay: Kinetics study; type: biochemical; conditions: Lineweaver-Burk plots, 0–40 μM compound, 0–20 μM L-Kyn
Outline: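 Human KMO was exposed to graded test compound concentrations across a range of L-Kyn concentrations. Reaction velocities were plotted as double reciprocals (Lineweaver-Burk). Inhibition type was assigned from how the x- and y-intercepts, reflecting Km and Vmax, shifted with inhibitor. Each condition was run in triplicate, and the experiments were repeated three times.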

KMO = conditions: read-out: IC50 (KMO inhibitor); cited from earlier work

Sequence of human KMO (O15229 whole entry): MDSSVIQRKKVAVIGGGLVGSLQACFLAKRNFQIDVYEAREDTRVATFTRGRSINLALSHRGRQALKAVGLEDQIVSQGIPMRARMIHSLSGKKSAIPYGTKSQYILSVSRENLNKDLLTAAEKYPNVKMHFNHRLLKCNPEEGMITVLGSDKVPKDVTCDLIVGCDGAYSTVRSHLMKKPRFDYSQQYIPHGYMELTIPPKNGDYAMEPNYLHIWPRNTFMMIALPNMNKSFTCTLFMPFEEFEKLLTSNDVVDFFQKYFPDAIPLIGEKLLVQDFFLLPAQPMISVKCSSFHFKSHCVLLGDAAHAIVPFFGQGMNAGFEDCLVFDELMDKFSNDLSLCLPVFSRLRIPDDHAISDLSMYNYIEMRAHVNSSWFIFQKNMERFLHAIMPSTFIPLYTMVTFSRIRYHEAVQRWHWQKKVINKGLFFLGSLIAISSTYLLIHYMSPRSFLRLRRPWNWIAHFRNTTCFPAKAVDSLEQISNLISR

Compound	Inhibition type (human KMO)	Inhibition type (human KMO; listed as genkwanin)	IC50 (KMO) [nM]	Inhibition type (human KMO; listed as apigenin)
COc1cc(O)c2c(=O)cc(-c3ccc(O)cc3)oc2c1 [Genkwanin]	non-competitive inhibition	non-competitive inhibitors		
Cc1ccc([C@@H](C)Oc2cc3onc(CCC(=O)O)c3cc2Cl)nn1 [GSK 366]			2.3	
O=c1cc(-c2ccc(O)cc2)oc2cc(O)cc(O)c12 [Apigenin]	non-competitive inhibition			non-competitive inhibitors
O=C(O)[C@H]1C[C@@H]1C(=O)c1ccc(Cl)c(Cl)c1 [UPF-648]			20	
